Laboratory results taken from ChEMBL document CHEMBL1123921, “Quinolonecarboxylic acids. 2. Synthesis and antibacterial evaluation of 7-oxo-2,3-dihydro-7H-pyrido[1,2,3-de][1,4]benzothiazine-6-carboxylic acids” (J Med Chem, 1987).
Values after ≈ are worked out from the molar mass of the structure shown.

Tests used:
Assay type in all cases: functional
[1] = tested on: Enterobacter cloacae; assay: In vitro antibacterial activity against clinical isolates of Enterobacter cloacae 041 (gram negative) by agar dilution assay.
In short: (§1)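 Agar dilution on Isosensitest agar; compound incorporated by twofold serial dilution. Overnight broth cultures delivered by multipoint inoculator at 10⁵ CFU per point. Plates read after 18 h at 37 °C. MIC taken as the lowest concentration giving complete growth inhibition.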

[2] = tested on: Pseudomonas aeruginosa; assay: In vitro antibacterial activity against clinical isolates of Pseudomonas aeruginosa 2437 (gram negative) by agar dilution assay.; in short: as §1
[3] = tested on: Staphylococcus aureus; assay: In vitro antibacterial activity against clinical isolates of Staphylococcus aureus 18773 (gram-positive) by agar dilution assay.; in short: as §1
[4] = tested on: Klebsiella pneumoniae; assay: In vitro antibacterial activity against clinical isolates of Klebsiella pneumoniae-4 (gram negative) by agar dilution assay.; in short: as §1
[5] = tested on: Morganella morganii; assay: In vitro antibacterial activity against clinical isolates of Proteus morganii 27 (gram negative) by agar dilution assay.; in short: as §1
[6] = tested on: Escherichia coli; assay: In vitro antibacterial activity against clinical isolates of Escherichia coli 15 (gram negative) by agar dilution assay.; in short: as §1

SMILES | MIC [1] | MIC [2] | MIC [3] | MIC [4] | MIC [5] | MIC [6]
CC1CN(c2c(F)cc3c(=O)c(C(=O)O)cn4c3c2SCC4)CC(C)N1 (centres undefined) | 3.12 µg/mL (≈ 8.27 µM) | 100 µg/mL (≈ 265 µM) | 3.12 µg/mL (≈ 8.27 µM) | 6.25 µg/mL (≈ 16.6 µM) | 25 µg/mL (≈ 66.2 µM) | 6.25 µg/mL (≈ 16.6 µM)
O=C(O)c1cn2c3c(c(Cl)c(F)cc3c1=O)S(=O)(=O)CC2 |  |  |  |  |  | > 50 µg/mL
O=C(O)c1cn2c3c(c(N4CCN(C(=O)C(F)(F)F)CC4)c(F)cc3c1=O)SCC2 | < 0.39 µg/mL | 12.5 µg/mL (≈ 28.1 µM) | 1.56 µg/mL (≈ 3.5 µM) | < 0.39 µg/mL | 1.56 µg/mL (≈ 3.5 µM) | < 0.39 µg/mL
O=C(O)c1cn2c3c(cc(Cl)cc3c1=O)SCC2 | 12.5 µg/mL (≈ 44.4 µM) | > 100 µg/mL | 25 µg/mL (≈ 88.7 µM) | 6.25 µg/mL (≈ 22.2 µM) | 6.25 µg/mL (≈ 22.2 µM) | 3.12 µg/mL (≈ 11.1 µM)
O=C(O)c1cn2c3c(cc(N4CCN(C(=O)C(F)(F)F)CC4)cc3c1=O)SCC2 |  | 100 µg/mL (≈ 234 µM) | 50 µg/mL (≈ 117 µM) |  | > 50 µg/mL | > 50 µg/mL
CN1CCN(c2cc3c4c(c2)c(=O)c(C(=O)O)cn4CCS3)CC1 |  | > 100 µg/mL | 100 µg/mL (≈ 289 µM) |  | 100 µg/mL (≈ 289 µM) | 100 µg/mL (≈ 289 µM)
O=C(O)c1cn2c3c(c(N4CCCC4)c(F)cc3c1=O)SCC2 | 1.56 µg/mL (≈ 4.67 µM) | 3.12 µg/mL (≈ 9.33 µM) | < 0.39 µg/mL | 1.56 µg/mL (≈ 4.67 µM) | 3.12 µg/mL (≈ 9.33 µM) | 1.56 µg/mL (≈ 4.67 µM)
O=C(O)c1cn2c3c(cccc3c1=O)SCC2 | 25 µg/mL (≈ 101 µM) | 50 µg/mL (≈ 202 µM) | 25 µg/mL (≈ 101 µM) | 25 µg/mL (≈ 101 µM) | 12.5 µg/mL (≈ 50.6 µM) | 6.25 µg/mL (≈ 25.3 µM)
O=C(O)c1cn2c3c(c(Cl)c(N4CCCC4)cc3c1=O)SCC2 | > 50 µg/mL | > 50 µg/mL | > 50 µg/mL | > 50 µg/mL | > 50 µg/mL | > 50 µg/mL
O=C(O)c1cn2c3c(cc(N4CCOCC4)cc3c1=O)SCC2 | > 50 µg/mL | 6.25 µg/mL (≈ 18.8 µM) | > 50 µg/mL | > 50 µg/mL | > 50 µg/mL | > 50 µg/mL
O=C(O)c1cn2c3c(cc(F)c(N4CCCC4)c3c1=O)SCC2 |  |  | > 100 µg/mL | > 100 µg/mL |  | > 100 µg/mL
O=C(O)c1cn2c3c(cc(N4CCN(Cc5ccccc5)CC4)cc3c1=O)SCC2 |  | > 50 µg/mL | 50 µg/mL (≈ 119 µM) |  | > 50 µg/mL | 50 µg/mL (≈ 119 µM)
O=C(O)c1cn2c3c(cc(N4CCN(CCO)CC4)cc3c1=O)SCC2 |  | > 100 µg/mL | 100 µg/mL (≈ 266 µM) |  | > 50 µg/mL | 100 µg/mL (≈ 266 µM)
O=C(O)c1cn2c3c(cc(F)cc3c1=O)S(=O)(=O)CC2 |  | > 50 µg/mL | > 50 µg/mL |  |  | 100 µg/mL (≈ 336 µM)
O=C(O)c1cn2c3c(c(N4CCCC4)c(F)cc3c1=O)S(=O)(=O)CC2 | 25 µg/mL (≈ 68.2 µM) | > 50 µg/mL | 3.12 µg/mL (≈ 8.52 µM) | 25 µg/mL (≈ 68.2 µM) | > 50 µg/mL | 3.12 µg/mL (≈ 8.52 µM)
O=C(O)c1cn2c3c(cc(F)c(Cl)c3c1=O)SCC2 | > 50 µg/mL | > 50 µg/mL | > 50 µg/mL | > 50 µg/mL | > 50 µg/mL | > 50 µg/mL
O=C(O)c1cn2c3c(c(Cl)c(F)cc3c1=O)SCC2 | 0.39 µg/mL (≈ 1.3 µM) | > 25 µg/mL | 0.39 µg/mL (≈ 1.3 µM) | 0.78 µg/mL (≈ 2.6 µM) | 6.25 µg/mL (≈ 20.9 µM) | 0.39 µg/mL (≈ 1.3 µM)
O=C(O)c1cn2c3c(c(N4CCN(CC(F)(F)F)CC4)c(F)cc3c1=O)SCC2 | > 50 µg/mL | > 50 µg/mL | 0.39 µg/mL (≈ 0.904 µM) | > 50 µg/mL | > 50 µg/mL | > 50 µg/mL
CCOC(=O)N1CCN(c2c(F)cc3c(=O)c(C(=O)O)cn4c3c2SCC4)CC1 | 6.25 µg/mL (≈ 14.8 µM) | > 50 µg/mL | 0.39 µg/mL (≈ 0.925 µM) | 6.25 µg/mL (≈ 14.8 µM) | > 50 µg/mL | 6.25 µg/mL (≈ 14.8 µM)

SMILES | MIC [1] | MIC [2] | MIC [3] | MIC [4] | MIC [5] | MIC [6]
O=C(O)c1cn2c3c(cc(F)cc3c1=O)SCC2 | 6.25 µg/mL (≈ 23.6 µM) | 50 µg/mL (≈ 188 µM) | 6.25 µg/mL (≈ 23.6 µM) | 3.12 µg/mL (≈ 11.8 µM) | 3.12 µg/mL (≈ 11.8 µM) | 0.78 µg/mL (≈ 2.94 µM)
O=C(O)c1cn2c3c(c(N4CCSCC4)c(F)cc3c1=O)SCC2 | 1.56 µg/mL (≈ 4.26 µM) | > 50 µg/mL | 0.78 µg/mL (≈ 2.13 µM) | 1.56 µg/mL (≈ 4.26 µM) | 6.25 µg/mL (≈ 17.1 µM) | 3.12 µg/mL (≈ 8.51 µM)
O=C(O)c1cn2c3c(cc(N4CCCC4)cc3c1=O)SCC2 |  | 100 µg/mL (≈ 316 µM) | 50 µg/mL (≈ 158 µM) |  |  | 50 µg/mL (≈ 158 µM)
O=C(O)c1cn2c3c(c(N4CCNCC4)c(F)cc3c1=O)SCC2 | < 0.39 µg/mL | 12.5 µg/mL (≈ 35.8 µM) | 0.78 µg/mL (≈ 2.23 µM) | < 0.39 µg/mL | 1.56 µg/mL (≈ 4.46 µM) | 0.39 µg/mL (≈ 1.12 µM)
O=C(O)c1cn2c3c(cc(F)c(N4CCNCC4)c3c1=O)SCC2 | > 100 µg/mL | > 100 µg/mL | > 100 µg/mL | > 100 µg/mL | > 100 µg/mL | > 100 µg/mL
O=C(O)c1cn2c3c(c(Cl)c(Cl)cc3c1=O)SCC2 | > 50 µg/mL | > 50 µg/mL | 0.78 µg/mL (≈ 2.47 µM) | 12.5 µg/mL (≈ 39.5 µM) | 1.56 µg/mL (≈ 4.93 µM) | > 50 µg/mL
O=C(O)c1cn2c3c(c(Cl)c(N4CCNCC4)cc3c1=O)SCC2 | > 50 µg/mL | > 50 µg/mL | > 50 µg/mL | > 50 µg/mL | > 50 µg/mL | > 50 µg/mL
O=C(O)c1cn2c3c(c(Cl)c(F)cc3c1=O)[S+]([O-])CC2 (centres undefined) | > 100 µg/mL | > 100 µg/mL | > 100 µg/mL | > 100 µg/mL | > 100 µg/mL | > 100 µg/mL
O=C(O)c1cn2c3c(cc(N4CCCC4)c(Cl)c3c1=O)SCC2 |  | > 100 µg/mL | 100 µg/mL (≈ 285 µM) | > 100 µg/mL | > 100 µg/mL | > 100 µg/mL
O=C(O)c1cn2c3c(c(Cl)c(N4CCOCC4)cc3c1=O)SCC2 | > 50 µg/mL | 6.25 µg/mL (≈ 17 µM) | > 50 µg/mL | > 50 µg/mL | > 50 µg/mL | 6.25 µg/mL (≈ 17 µM)
O=C(O)c1cn2c3c(ccc(C(F)(F)F)c3c1=O)SCC2 | > 50 µg/mL | 100 µg/mL (≈ 317 µM) | > 50 µg/mL | > 50 µg/mL | > 50 µg/mL | > 50 µg/mL
O=C(O)c1cn2c3c(c(N4CCCC4)c(F)cc3c1=O)[S+]([O-])CC2 (centres undefined) | 50 µg/mL (≈ 143 µM) | > 50 µg/mL | 12.5 µg/mL (≈ 35.7 µM) | 25 µg/mL (≈ 71.4 µM) | > 50 µg/mL | 12.5 µg/mL (≈ 35.7 µM)
O=C(O)c1cn2c3c(cccc3c1=O)S(=O)(=O)CC2 | > 100 µg/mL | 100 µg/mL (≈ 358 µM) | > 100 µg/mL | > 100 µg/mL | > 100 µg/mL | 100 µg/mL (≈ 358 µM)
O=C(O)c1cn2c3c(cc(N4CCNCC4)cc3c1=O)SCC2 | 50 µg/mL (≈ 151 µM) | 50 µg/mL (≈ 151 µM) | > 50 µg/mL | 50 µg/mL (≈ 151 µM) | 50 µg/mL (≈ 151 µM) | > 50 µg/mL
CN1CCN(c2cc3c(=O)c(C(=O)O)cn4c3c(c2Cl)SCC4)CC1 | > 50 µg/mL | 6.25 µg/mL (≈ 16.5 µM) | > 50 µg/mL | > 50 µg/mL | > 50 µg/mL | > 50 µg/mL
CCn1cc(C(=O)O)c(=O)c2cc(F)c(N3CCNCC3)cc21 [NORFLOXACIN] | 0.39 µg/mL (≈ 1.22 µM) | 1.56 µg/mL (≈ 4.89 µM) | 0.19 µg/mL (≈ 0.595 µM) | 0.19 µg/mL (≈ 0.595 µM) | 0.78 µg/mL (≈ 2.44 µM) | 0.19 µg/mL (≈ 0.595 µM)
CC1COc2c(N3CCN(C)CC3)c(F)cc3c(=O)c(C(=O)O)cn1c23 (centres undefined) [OFLOXACIN] | 0.19 µg/mL (≈ 0.526 µM) | 1.56 µg/mL (≈ 4.32 µM) | 0.19 µg/mL (≈ 0.526 µM) | 0.39 µg/mL (≈ 1.08 µM) | 0.78 µg/mL (≈ 2.16 µM) | 0.19 µg/mL (≈ 0.526 µM)
CCn1cc(C(=O)O)c(=O)c2cnc(N3CCNCC3)nc21 [PIPEMIDIC ACID] | 0.78 µg/mL (≈ 2.57 µM) | > 25 µg/mL | 3.12 µg/mL (≈ 10.3 µM) | 0.78 µg/mL (≈ 2.57 µM) | 3.12 µg/mL (≈ 10.3 µM) | 0.39 µg/mL (≈ 1.29 µM)
